# Screens (PubChem)
# FN deposition inh: inhibitors of fibronectin matrix deposition, primary screen, AH1F cells, Alexa488-fibronectin fluorescence, plate reader | AH1F fibroblasts, overnight | inhibition, % at 12.6 µM | hit rate 0.086% among 350,000 | AID 743247, 2014;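 active means mean inhibition across replicates of 30% or more, regardless of how many single replicates reach that level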
#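 Test system: AH1F fibroblast monolayer depositing Alexa488-labelled fibronectin into matrix. Input: 10000 cells per well. Technique: fluorescence, ex 485 nm, em 525 nm. Buffer or medium: DMEM plus 2% serum, read in PBS. Timing: 1 h cell adhesion before compound, then overnight fibronectin incubation. Compound: single dose, pinned. Read-out basis: inhibition from reduced deposited-fibronectin fluorescence.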
# ERAP1 inh: human ERAP1 aminopeptidase inhibitors, primary screen, biochemical, single point, plate reader. inhibition, % at 10.7 µM. recombinant ERAP1, Leu-AMC fluorescence, 60 min. hit rate 0.15% among 340,000;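 active means mean replicate inhibition of at least 30%, or all replicates individually reaching that 30% level; inactive means mean below 30% and not every replicate reaching it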
# PGC1a acetyl inh: inhibitors of PGC1a acetylation signal, primary screen, cell-based, U2OS, AlphaScreen, inhibitor mode; AlphaScreen anti-acetyl-lysine; with virally co-expressed GCN5 acetyltransferase; inhibition, % at 15.6 µM; hit rate 0.17% among 350,000; AID 651687, 2012;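 active means every replicate shows inhibition of at least 40%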
# FGF22 binding: binders of human FGF22 protein, primary screen, FGF22 synaptogenesis inhibitor project, biophysical, thermal shift, single point | Fibroblast growth factor 22 (Homo sapiens), Q9HCT0 | activity (Tm shift, normalised), % at 9.99 µM | hit rate 1.5% among 340,000 | recombinant FGF22 thermal shift, SYPRO orange fluorescence; percent of sucrose octasulfate shift, DMSO zero | AID 651658, 2012;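 active means mean Tm shift, scaled 0 neutral to 100 positive control, at about 1.3% or above, every replicate too, limit read from the data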
# Target sequence (Q9HCT0 whole entry, looked up): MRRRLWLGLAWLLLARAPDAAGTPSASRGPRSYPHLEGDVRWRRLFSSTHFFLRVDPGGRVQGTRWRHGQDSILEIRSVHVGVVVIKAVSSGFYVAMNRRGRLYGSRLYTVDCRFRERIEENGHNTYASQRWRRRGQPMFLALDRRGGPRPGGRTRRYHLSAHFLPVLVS
# SIRT5 block: SIRT5 desuccinylase inhibitors, primary screen, biochemical, fluorescence imaging, single point, set 5; inhibition, % at 15 µM; Purified SirT5, succinyl-peptide AMC, trypsin-coupled fluorescence; hit rate 1.1% among 330,000; in the data active means inhibition above about 15%
# Target sequence (Q9NXA8 whole entry, looked up): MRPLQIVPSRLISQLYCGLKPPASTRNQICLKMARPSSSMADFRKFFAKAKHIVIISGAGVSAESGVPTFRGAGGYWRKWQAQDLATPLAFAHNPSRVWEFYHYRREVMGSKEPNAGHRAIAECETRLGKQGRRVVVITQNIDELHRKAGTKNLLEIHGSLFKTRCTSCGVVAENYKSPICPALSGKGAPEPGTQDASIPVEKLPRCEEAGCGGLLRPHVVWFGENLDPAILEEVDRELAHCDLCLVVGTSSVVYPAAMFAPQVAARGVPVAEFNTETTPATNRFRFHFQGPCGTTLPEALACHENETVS
# Numbers stand for hits; n = inactive; x = not tested or not shown. Only some compounds are listed: those with a hit (about 2.2% of all), similar ones and a draw of the others.
SMILES,FN deposition inh,ERAP1 inh,PGC1a acetyl inh,FGF22 binding,SIRT5 block
CCCC#Cc1cnc2c(c1)C(=O)N([C@@H](C)CO)C[C@H](C)[C@@H](CN(C)C(=O)Nc1cccc(F)c1)O2,n,n,n,n,n
CCOC(=O)CC1=NN(c2ccccc2)C(=O)/C1=C\c1ccc(N(C)C)cc1,n,n,n,n,113
COCCNC(=O)C[C@H]1CC[C@@H](NS(=O)(=O)c2ccc(C)cc2)[C@H](CO)O1,n,n,n,n,n
Cc1nc2cc(NC(=O)CS(=O)(=O)c3ccccc3)ccc2s1,n,n,n,n,n
CC(C)N1CCN(Cc2cnc(-c3ccccc3)s2)CC1CCO (stereo not given),n,n,n,x,22
O=C(Nc1ccc(F)cc1)N1CCN(c2ncccn2)CC1,n,n,n,43,n
Cc1n[nH]c(C)c1CCCCOc1ccccc1,n,n,x,44,n
COc1ccc(NC(=O)O/N=C/c2ccc(Br)cc2)cc1,n,n,x,n,n
O=S(=O)(NCc1ccccn1)c1cc(C(F)(F)F)ccc1Cl,n,n,n,43,n
CSc1nsc(SC)c1NC(=O)N1CCCCC1,x,x,n,x,x
O=C(CCc1nnc(CCCc2ccccc2)o1)NCCN1CCOC1=O,n,n,x,42.9,n
COc1cccc(C(=O)N2C[C@H]3[C@@H](c4ccccc42)[C@H](CO)N3Cc2ccccc2Cl)c1,x,n,n,n,n
Oc1[nH]c2ccc(Br)cc2c1N=NC(=S)N1CCOCC1,31,n,n,n,n
C[C@@H]1CN([C@@H](C)CO)C(=O)Cc2cc(N(C)C)ccc2O[C@@H]1CN(C)C(=O)Nc1cccc2ccccc12,x,n,n,n,n
O=S1(=O)CC(N2CCCC2)CN1Cc1cn(Cc2ccccc2)nn1 (stereo not given),n,n,x,n,27.8
FCCCOc1ccc(-c2ccnc3ncnn23)cc1,n,n,x,n,n
COC(=O)[C@@H](Cc1c[nH]c2ccccc12)NCc1ccc(B(O)O)cc1,n,n,n,n,n
C[C@@H]1CN([C@@H](C)CO)C(=O)c2cccc(NS(=O)(=O)c3cn(C)cn3)c2O[C@H]1CN(C)C(=O)Nc1ccc(C(F)(F)F)cc1,n,n,n,n,n
COc1ccccc1NC(=O)Nc1ccc2c(c1)C(=O)N(C)C[C@H](OC)[C@H](C)CN[C@@H](C)CO2,x,n,n,n,22
CCCNC(=O)N(C)C[C@@H]1Oc2ncc(-c3ccccc3)cc2C(=O)N([C@H](C)CO)C[C@@H]1C,n,n,n,n,n
CNC(=O)/C(C#N)=C/c1ccc(-c2ccc(Cl)cc2)o1,n,n,n,1.5,n
Cc1nn(-c2cccc(C(=O)O)c2)c(C)c1[N+](=O)[O-],n,n,n,44,n
CS(=O)(=O)C1=NSC2=NC(=O)/C(=C\c3ccc(OS(=O)(=O)c4ccccc4)cc3)C(=N)N21,n,n,x,n,17
N/C(=N\OC(=O)COc1ccc(Cl)cc1)c1ccc(Cl)cc1,n,n,n,n,n
C/C(=N\NC(=O)COc1ccc(C)cc1Br)c1cc([N+](=O)[O-])cs1,x,n,n,43.5,x
SMILES,FN deposition inh,ERAP1 inh,PGC1a acetyl inh,FGF22 binding,SIRT5 block
O=[N+]([O-])c1cc([N+](=O)[O-])c(Oc2ccc(F)cc2)cc1NN1CCCCC1,n,n,n,n,n
O=C(Nc1ccccc1F)N1C[C@H]2[C@@H](c3ccccc31)[C@H](CO)N2C(=O)c1ccccc1F,x,n,n,n,n
Cc1ccc(S(=O)(=O)N[C@@H]2C=C[C@@H](CC(=O)N3CCc4ccccc4C3)O[C@H]2CO)cc1,x,n,n,n,n
CN(CC(=O)NCCc1ccc(S(N)(=O)=O)cc1)S(=O)(=O)/C=C/c1ccccc1,n,n,n,n,n
Cc1noc(C)c1NC(=O)N(C)C[C@@H]1Oc2ccc(NC(=O)CCN3CCOCC3)cc2C(=O)N([C@@H](C)CO)C[C@H]1C,x,n,n,n,n
O=C(COC(=O)/C=C/c1cn(-c2ccccc2)nc1-c1ccc2c(c1)OCCO2)NC1CCS(=O)(=O)C1 (stereo not given),x,x,n,n,n
COc1ccc(NC(=O)N[C@H]2CC[C@H](CCn3cc(-c4ccccc4F)nn3)O[C@@H]2CO)cc1,x,n,69,n,n
Cc1cc(/C=N/NC(=O)c2cccc(N(C)C)c2)c(C)n1-c1cc(C(=O)O)cc(C(=O)O)c1,n,n,n,n,20.4
O=C(C[C@@H]1CC[C@@H]2[C@H](COC[C@H](O)CN2C(=O)Nc2ccccc2)O1)NC1Cc2ccccc2C1,n,n,n,n,n
COC(=O)C1(Cc2cc(-c3ccc(OC)cc3OC)no2)CCN(C(=O)OC(C)(C)C)CC1,n,n,n,n,34
CCCn1c(SCC(=O)NC2CCCC2)nnc1-c1ccccn1,n,n,n,n,n
CCOC(=O)c1cc2c(n(-c3ccc(Cl)cc3)c1=O)CCCC2=O,n,n,x,44,n
COc1ccc(CC(=O)NCCc2ccc3c(c2)OCO3)cc1OC,n,n,x,n,n
C[C@H](CO)N1C[C@H](C)[C@@H](CN(C)CC2CC2)Oc2cc(-c3cccc(C#N)c3)ccc2S1(=O)=O,x,n,n,n,16
CCOC(=O)N/N=C(\CCC(=O)O)c1cccs1,n,n,n,n,n
CC(C)NC(=O)COC(=O)c1ccccc1C(=O)c1ccccc1,n,n,x,44,n
CCOc1ccc(Cc2c(C)[nH]c3ccc(C(=O)O)cc3c2=S)cc1,n,n,n,n,28.8
Cc1[nH][nH]c(=O)c1C(c1ccc(-c2ccc(F)cc2)o1)c1c(C)[nH][nH]c1=O,x,n,n,43.0,n
O=C(OCc1nnc(-c2ccccc2)o1)C1=COCCO1,x,x,61,x,x
C[C@H]1CN([C@@H](C)CO)C(=O)c2cc(NS(=O)(=O)c3ccc(Cl)cc3)ccc2O[C@@H]1CN(C)CC1CC1,x,n,n,n,n
Cn1cc(CN(CCO)Cc2cccs2)c(-c2ccccc2F)n1,n,n,x,42.9,n
